ChEMBL document CHEMBL4020840, “Synthesis and Biological Evaluation of Selenium-Containing 4-Anilinoquinazoline Derivatives as Novel Antimitotic Agents” (J Med Chem, 2018)
Active and inactive are the calls of the source. The calls are words filed in the database; no cut-off is given here.

Legend:
Sus scrofa = organism: Sus scrofa; test: (§1) Inhibition of porcine brain tubulin polymerization measured every 60 secs for 90 mins by DAPI staining based fluorescence assay
In short: (§2)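 Purified tubulin was tested in a kit assay. Final buffer: 80 mM PIPES sesquisodium (pH 6.9), 2.0 mM MgCl₂, 0.5 mM EGTA, 1 mM GTP, 10.2% glycerol. Compound (0.1–10 μM) was prewarmed at 37 °C for 1 min before tubulin was added. DAPI reporter fluorescence (ex 340 / em 410 nm) was read every 60 s for 90 min. Area under the curve gave percent inhibition versus control and the IC50.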

A549 [1] = test: Cell cycle arrest in human A549 cells assessed as accumulation at G2/M phase up to 24 hrs by propidium iodide staining based flow cytometry; assay type: functional
In short: (§3)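 A549 seeded in six-well plates at 3 × 10⁵ cells/well and treated for 12 or 24 h; vehicle 0.01% DMSO. Cells fixed overnight in ice-cold 70% ethanol, treated with RNase A at 37 °C for 30 min, then stained with PI at 4 °C for 30 min. About 10 000 events acquired by flow cytometry at 488 nm; three experiments.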

A549 [2] = test: Cell cycle arrest in human A549 cells assessed as decrease in G1 phase at 4 nM up to 24 hrs by propidium iodide staining based flow cytometry; assay type: functional; in short: as §3
A549 [3] = test: Cell cycle arrest in human A549 cells assessed as decrease in S phase at 4 nM up to 24 hrs by propidium iodide staining based flow cytometry; assay type: functional; in short: as §3
A549 [4] = test: Induction of apoptosis in human A549 cells assessed as upregulation of Bax level at 2 to 4 nM after 24 to 48 hrs by Western blot method; assay type: functional, cell-based
In short: (§4)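 A549 seeded in 60 mm dishes at 5 × 10⁵ cells and treated for 24 or 48 h. Lysed in RIPA buffer on ice for 30 min and spun at 12 500g. Protein measured by BCA; 40 μg run on 8−12% SDS−PAGE and moved to nitrocellulose. Blocked in 5% milk, primary antibodies at 4 °C overnight, HRP secondary 2 h, ECL detection.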

A549 [5] = test: Induction of apoptosis in human A549 cells assessed as upregulation of Bad level at 2 to 4 nM after 24 to 48 hrs by Western blot method; assay type: functional, cell-based; in short: as §4
A549 [6] = test: Induction of apoptosis in human A549 cells assessed as downregulation of Bcl2 level at 2 to 4 nM after 24 to 48 hrs by Western blot method; assay type: functional, cell-based; in short: as §4
A549 [7] = test: Antimigratory activity against human A549 cells assessed as suppression of wound healing at 4 nM after 24 hrs by phase contrast microscopic method; assay type: functional, cell-based
In short: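 Scratch wound assay: A549 plated at 5 × 10⁴ cells/dish and grown 24 h before scraping with a 10 μL tip. Medium then swapped to serum-free DMEM containing compound (4 nM) for 24 h. After a PBS wash, wound images taken at 0 and 24 h; at least three independent experiments.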

A549 [8] = test: Induction of apoptosis in human A549 cells assessed as live cells at 2 nM after 24 hrs by Annexin V-FITC/propidium iodide staining based flow cytometry (reference value: 98.84%); assay type: functional
[9] = Selectivity index, ratio of IC50 for human LO2 cells to IC50 for human A549 cells; assay type: functional
In short: (§5)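 MTT assay in normal cells and A549: seeding at 5 × 10³ cells/well for 24 h, 48 h compound exposure, then 5 mg/mL MTT for 4 h, DMSO solubilisation and absorbance at 570 nm. IC50 values came from dose–response curves of at least three independent experiments. Selectivity ratio = IC50 in normal cells / IC50 in A549.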

[10] = Selectivity index, ratio of IC50 for HLF to IC50 for human A549 cells; in short: as §5
A549 [11] = test: Growth inhibition of human A549 cells after 48 hrs by MTT assay; assay type: functional, cell-based; settings: A549, 48 h
HCT-116 = test: Growth inhibition of human HCT116 cells after 48 hrs by MTT assay; assay type: functional, cell-based; settings: HCT-116, 48 h
In short: (§6)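 MTT assay: log-phase cells plated at 5 × 10³/well for 24 h, then exposed to a range of test concentrations for 48 h. MTT (5 mg/mL) added for 4 h, formazan dissolved in DMSO, absorbance read at 570 nm. IC50 is the concentration giving 50% growth inhibition, from dose-response curves; at least three independent experiments, mean ± SE.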

HepG2 = test: Growth inhibition of human HepG2 cells after 48 hrs by MTT assay; assay type: functional, cell-based; settings: HepG2, 48 h; in short: as §6
MDA-MB-231 = test: Growth inhibition of human MDA-MB-231 cells after 48 hrs by MTT assay; assay type: functional, cell-based; settings: MDA-MB-231, 48 h; in short: as §6
LoVo = test: Growth inhibition of human LoVo cells after 48 hrs by MTT assay; assay type: functional, cell-based; in short: as §6
RKO = test: Growth inhibition of human RKO cells after 48 hrs by MTT assay; assay type: functional, cell-based; in short: as §6
MCF7 = test: Antiproliferative activity against human MCF7 cells after 48 hrs by MTT assay; assay type: functional, cell-based; settings: MCF7, 48 h; in short: as §6
HeLa = test: Antiproliferative activity against human HeLa cells after 48 hrs by MTT assay; assay type: functional, cell-based; in short: as §6
MGC-803 = test: Antiproliferative activity against human MGC803 cells after 48 hrs by MTT assay; assay type: functional, cell-based; settings: MGC-803, 48 h; in short: as §6
A549/CDDP = test: Growth inhibition of human A549/CDDP cells after 48 hrs by MTT assay; assay type: functional, cell-based; in short: as §6
[12] = Growth inhibition of human HepG2/DOX cells after 48 hrs by MTT assay; assay type: functional, cell-based; in short: as §6
[13] = Resistance factor, ratio of IC50 for human A549/CDDP cells to IC50 for human A549 cells; assay type: functional
In short: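 MTT assay: log-phase cells were seeded at 5 × 10³/well for 24 h, then exposed to a concentration series for 48 h. MTT (5 mg/mL) was added for 4 h, formazan was dissolved in DMSO, and A570 was read. IC50 values came from dose–response curves of at least three independent experiments. Resistance factor = IC50 in the resistant line / IC50 in the parental sensitive line.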

[14] = as §1; set-up: species or system Sus scrofa; in short: as §2
[15] = Antiproliferative activity against HLF after 48 hrs by MTT assay; assay type: cell-based; settings: Homo sapiens; in short: as §6
A549 [16] = test: Cell cycle arrest in human A549 cells assessed as accumulation at G2/M phase at 4 nM after 12 hrs by propidium iodide staining based flow cytometry (reference value: 10.13%); assay type: functional; in short: as §3
A549 [17] = test: Cell cycle arrest in human A549 cells assessed as accumulation at G2/M phase at 4 nM after 24 hrs by propidium iodide staining based flow cytometry (reference value: 10.13%); assay type: functional; in short: as §3
A549 [18] = test: Induction of apoptosis in human A549 cells assessed as early apoptotic cells at 2 nM after 24 hrs by Annexin V-FITC/propidium iodide staining based flow cytometry (reference value: 0.98%); assay type: functional
A549 [19] = test: Induction of apoptosis in human A549 cells assessed as late apoptotic cells at 2 nM after 24 hrs by Annexin V-FITC/propidium iodide staining based flow cytometry (reference value: 0.08%); assay type: functional
A549 [20] = test: Induction of apoptosis in human A549 cells assessed as necrotic cells at 2 nM after 24 hrs by Annexin V-FITC/propidium iodide staining based flow cytometry (reference value: 0.10%); assay type: functional
A549 [21] = test: Induction of apoptosis in human A549 cells assessed as live cells at 4 nM after 24 hrs by Annexin V-FITC/propidium iodide staining based flow cytometry (reference value: 98.84%); assay type: functional
A549 [22] = test: Induction of apoptosis in human A549 cells assessed as early apoptotic cells at 4 nM after 24 hrs by Annexin V-FITC/propidium iodide staining based flow cytometry (reference value: 0.98%); assay type: functional
A549 [23] = test: Induction of apoptosis in human A549 cells assessed as late apoptotic cells at 4 nM after 24 hrs by Annexin V-FITC/propidium iodide staining based flow cytometry (reference value: 0.08%); assay type: functional
A549 [24] = test: Induction of apoptosis in human A549 cells assessed as necrotic cells at 4 nM after 24 hrs by Annexin V-FITC/propidium iodide staining based flow cytometry (reference value: 0.10%); assay type: functional
A549 [25] = test: Induction of apoptosis in human A549 cells assessed as live cells at 2 nM after 48 hrs by Annexin V-FITC/propidium iodide staining based flow cytometry (reference value: 98.49%); assay type: functional
A549 [26] = test: Induction of apoptosis in human A549 cells assessed as early apoptotic cells at 2 nM after 48 hrs by Annexin V-FITC/propidium iodide staining based flow cytometry (reference value: 1.48%); assay type: functional
A549 [27] = test: Induction of apoptosis in human A549 cells assessed as late apoptotic cells at 2 nM after 48 hrs by Annexin V-FITC/propidium iodide staining based flow cytometry (reference value: 0.03%); assay type: functional
A549 [28] = test: Induction of apoptosis in human A549 cells assessed as necrotic cells at 2 nM after 48 hrs by Annexin V-FITC/propidium iodide staining based flow cytometry relative to control; assay type: functional
A549 [29] = test: Induction of apoptosis in human A549 cells assessed as live cells at 4 nM after 48 hrs by Annexin V-FITC/propidium iodide staining based flow cytometry (reference value: 98.49%); assay type: functional
A549 [30] = test: Induction of apoptosis in human A549 cells assessed as early apoptotic cells at 4 nM after 48 hrs by Annexin V-FITC/propidium iodide staining based flow cytometry (reference value: 1.48%); assay type: functional
A549 [31] = test: Induction of apoptosis in human A549 cells assessed as late apoptotic cells at 4 nM after 48 hrs by Annexin V-FITC/propidium iodide staining based flow cytometry (reference value: 0.03%); assay type: functional
A549 [32] = test: Induction of apoptosis in human A549 cells assessed as necrotic cells at 4 nM after 48 hrs by Annexin V-FITC/propidium iodide staining based flow cytometry relative to control; assay type: functional
L02 = test: Antiproliferative activity against human LO2 cells after 48 hrs by MTT assay; assay type: cell-based; settings: L02, 48 h; in short: as §6
BJ = test: Antiproliferative activity against human BJ cells after 48 hrs by MTT assay; assay type: cell-based; in short: as §6
[33] = Selectivity index, ratio of IC50 for human BJ cells to IC50 for human A549 cells; assay type: functional; in short: as §5

In the case of Cc1nc(N(C)c2ccc([Se]C#N)cc2)c2ccccc2n1, the inhibition (Sus scrofa) is reported as “Dose-dependent effect”, the Activity (A549 [1]) is reported as “Dose-dependent effect” and the Activity (A549 [2]) is reported as “Active”. The Activity (A549 [3]) was “Active”, the Activity (A549 [4]) was “Active” and the Activity (A549 [5]) was “Active”. For the same molecule, the Activity (A549 [6]) was “Active” and the Activity (A549 [7]) was “Active”.

For C[Se]c1ccc(N(C)c2nc(C)nc3ccccc23)cc1F, the Activity (A549 [8]) was 85.06%, the “Ratio IC50” value [9] was 8 and the “Ratio IC50” value [10] was 9.5. It also gave an IC50 (A549 [11]) of 2 nM, an IC50 (HCT-116) of 6 nM and an IC50 (HepG2) of 4 nM. For the same molecule, the IC50 (MDA-MB-231) was 5 nM, the IC50 (LoVo) was 9 nM and the IC50 (RKO) was 7 nM. For the same molecule, the IC50 (MCF7) was 9 nM, the IC50 (HeLa) was 5 nM and the IC50 (MGC-803) was 7 nM. The IC50 (A549/CDDP) was 11 nM, the IC50 [12] was 5 nM and the “Ratio IC50” value [13] was 3.67. For the same molecule, the IC50 [14] was 1270 nM, the IC50 [15] was 19 nM and the Activity (A549 [16]) was 60.89%. For the same molecule, the Activity (A549 [17]) was 79.71%, the Activity (A549 [18]) was 10.96% and the Activity (A549 [19]) was 2.46%. The Activity (A549 [20]) was 1.52%, the Activity (A549 [21]) was 60.27% and the Activity (A549 [22]) was 36.98%. The Activity (A549 [23]) was 1.97%, the Activity (A549 [24]) was 0.78% and the Activity (A549 [25]) was 63.84%. For the same molecule, the Activity (A549 [26]) was 12.22%, the Activity (A549 [27]) was 16.6% and the Activity (A549 [28]) was 7.34%. For the same molecule, the Activity (A549 [29]) was 34.36%, the Activity (A549 [30]) was 27.52% and the Activity (A549 [31]) was 25.29%. It also gave an Activity (A549 [32]) of 12.82%, an IC50 (L02) of 16 nM and an IC50 (BJ) of 19 nM. The “Ratio IC50” value [33] was 9.5.
